Experimental findings from publication PMC11187553 (RSC Medicinal Chemistry, 2024) are described below.

The subject of series [1] is SH-SY5Y cells. Briefly: Cytotoxic effects in SH-SY5Y cells. To be noted: for cytotoxicity (in words): 0.1-100 μM, 24, 48 or 72 h. Type of series: cell-based, human.
Series [2] relates to SH-SY5Y cells. Put plainly: SH-SY5Y viability after sulforaphane. The class given is cell-based, human. To be noted: data not shown.
Series [3] deals with histones H2/H3 lysine acetylation. Put plainly: Western blot of lysine acetylation of histones H2/H3 in SH-SY5Y cells. Type of series: cell-based, human. The note with it: 5 μM, 6 h. In outline:
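SH-SY5Y cells were seeded at 20 × 10^4 cells/cm2 and grown 48 h, then given 5 μM test compound or vehicle for 6 h. Cells were washed in 10 mM sodium butyrate/PBS, nuclei isolated, and histones acid-extracted (0.4 N H2SO4, 4 °C, 1 h) and precipitated in acetone. Samples ran on 15% gels and were blotted to nitrocellulose with anti-acetyl-lysine antibody. Densitometry was normalised to H1.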
For orientation: A western blot detects proteins with antibodies after separation by electrophoresis.

Series [4] relates to SH-SY5Y cells. Briefly: Analysis of cell cycle in SH-SY5Y cells. The class given is cell-based, human. The note with it: 72 h. In a few lines:
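SH-SY5Y cells were grown in DMEM with 10% FBS and antibiotics at 37 °C in 5% CO2. After 72 h with test compound, cells were collected, fixed in 70% ice-cold ethanol and stained with a propidium iodide cell-cycle reagent for 30 min in the dark at room temperature. Cell-cycle distribution was read by flow cytometry.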

For series [5], the system named is reactive oxygen species (ROS) in SH-SY5Y cells. Briefly: ROS determination with DCFDA probe in SH-SY5Y cells. The class given is cell-based, human. To be noted: for protective effect against TBH-induced oxidative stress: 2 μM 24 h pre-treatment, 100 μM tert-butyl hydroperoxide 30 min; for effect on endogenous ROS (oxidative stress) vs control: 2 μM, 24 h, DCFDA. In a few lines:
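SH-SY5Y cells (1 × 10^4/well) were left 24 h to adhere, then given vehicle or 2 μM test compound for 24 h. After washing, cells were loaded with 10 μM DCFDA in DMEM for 30 min. Oxidative stress was then induced with 100 μM tert-butyl hydroperoxide in PBS for 30 min. Fluorescence (485/535 nm) was normalised to Lowry protein; experiments were done in triplicate.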

In series [6] the test system is SH-SY5Y cells. Briefly: SH-SY5Y viability after NAC pre-treatment and compound 6. The class given is cell-based, human. To be noted: NAC 2 mM 1 h, then compound 10 μM 24 h.
A further series has as its target T1, HDAC6 (Homo sapiens, UniProt Q9UBN7).
T1 sequence (Q9UBN7 1-1215): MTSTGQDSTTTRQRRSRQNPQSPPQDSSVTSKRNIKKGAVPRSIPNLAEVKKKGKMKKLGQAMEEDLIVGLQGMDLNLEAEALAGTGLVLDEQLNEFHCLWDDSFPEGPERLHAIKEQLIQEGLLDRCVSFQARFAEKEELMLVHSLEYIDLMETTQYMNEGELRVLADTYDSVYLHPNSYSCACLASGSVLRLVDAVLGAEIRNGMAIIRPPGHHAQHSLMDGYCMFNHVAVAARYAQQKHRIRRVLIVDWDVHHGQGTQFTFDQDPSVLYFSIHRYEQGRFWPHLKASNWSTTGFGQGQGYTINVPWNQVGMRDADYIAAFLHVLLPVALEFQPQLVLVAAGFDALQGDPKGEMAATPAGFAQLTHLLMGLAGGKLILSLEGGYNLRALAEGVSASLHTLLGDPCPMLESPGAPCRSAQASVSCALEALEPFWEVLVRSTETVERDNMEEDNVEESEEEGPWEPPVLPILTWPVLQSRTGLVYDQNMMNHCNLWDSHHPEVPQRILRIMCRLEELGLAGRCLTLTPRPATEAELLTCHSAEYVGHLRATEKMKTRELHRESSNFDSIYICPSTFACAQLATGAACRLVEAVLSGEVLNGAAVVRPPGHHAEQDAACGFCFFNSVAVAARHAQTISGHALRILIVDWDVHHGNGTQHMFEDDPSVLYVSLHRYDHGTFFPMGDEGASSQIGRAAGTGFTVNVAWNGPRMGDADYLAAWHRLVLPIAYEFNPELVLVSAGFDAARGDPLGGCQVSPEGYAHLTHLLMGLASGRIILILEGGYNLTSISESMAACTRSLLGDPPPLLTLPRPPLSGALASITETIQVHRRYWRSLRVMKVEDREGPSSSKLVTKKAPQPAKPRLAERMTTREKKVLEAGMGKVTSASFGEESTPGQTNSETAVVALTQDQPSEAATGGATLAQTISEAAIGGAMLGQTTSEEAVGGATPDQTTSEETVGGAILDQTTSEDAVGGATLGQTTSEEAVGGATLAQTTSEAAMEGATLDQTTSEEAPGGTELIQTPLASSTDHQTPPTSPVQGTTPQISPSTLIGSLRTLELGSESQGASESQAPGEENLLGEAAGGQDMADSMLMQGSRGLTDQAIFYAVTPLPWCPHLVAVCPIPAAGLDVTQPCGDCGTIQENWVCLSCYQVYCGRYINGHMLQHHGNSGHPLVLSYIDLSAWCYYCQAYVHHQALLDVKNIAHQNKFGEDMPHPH
Put plainly: HDAC inhibition in vitro assay. To be noted: from IC50 values of Table 2. Type of series: biochemical.

Series [7] relates to neural progenitor cells (neurospheres). Briefly: Neurospheres differentiation analysis. The class given is cell-based, Mus musculus. To be noted: 2.5 and 5 μM, 7 DIV. In a few lines: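 Neurospheres came from subventricular-zone NPCs of 8-month-old male C57BL/6N mice. Thirty spheres were plated on Matrigel-coated coverslips in complete DMEM F-12 with test compound or DMSO for 7 DIV. Cells were fixed in 4% PFA, permeabilised with Triton, blocked in goat serum, and stained overnight at 4 °C for DCX, GFAP, Olig2 and Nestin. Confocal z-stacks gave marker intensity/DAPI intensity; mean ± SD of 3 fields per condition.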

In series [8] the test system is SH-SY5Y cells. Briefly: Protection of SH-SY5Y cells from H2O2 cytotoxicity. The class given is cell-based, human. To be noted: pre-treatment at all concentrations (1-50 μM), 24 h.
A further series has as its system HepG2 cells. Briefly: Cytotoxicity in human hepatoma cell line HepG2. The class given is cell-based. The note with it: 24 h incubation at 1-100 μM, MTT. In outline: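 HepG2 cells were grown in MEM with 10% FBS, penicillin and streptomycin, then seeded at 1.5 × 10^4 cells/well. After 24 h they received test compound ([…]) in complete medium or vehicle for 24 h. MTT (0.2 mg mL−1 in PBS) was added for 2 h at 37 °C, formazan was dissolved in DMSO, and A570 was read. Results are % live cells versus vehicle, mean ± SD, n = 4.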

Series [9] relates to neural progenitor cells (neurospheres). Put plainly: Neurospheres proliferation. Type of series: cell-based, Mus musculus. To be noted: 7 DIV. In a few lines: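 NPCs from the subventricular zone of 8-month-old male C57BL/6N mice were Accutase-dissociated and plated as single cells (5 × 10^3/well) in suspension. Medium was DMEM-F12 with glutamine, insulin, 20 ng ml−1 EGF, 20 ng ml−1 FGF2, N2 and B27. Test compound (2.5–50 μM) or DMSO was present for 7 DIV. Brightfield live-cell images were taken daily; only aggregates over 400 μm2 were analysed.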

Entries after “also recorded” stand apart in the source; their conditions may differ.

A word on the IC50: it is the concentration at which inhibition is half-maximal. As to `CC1=C(NCCCCCC(=O)NO)C(=O)c2ccccc2C1=O` [Compound 2, N-Hydroxy-6-((3-methyl-1,4-dioxo-1,4-dihydronaphthalen-2-yl)amino)hexanamide], the concentration for half-maximal inhibition (IC50) in the series with SH-SY5Y cells [1] (Homo sapiens, 24 h, read-out: IC50 (μM) ± SEM 24 h) is > 100 µM.
Take `Nc1ccccc1NC(=O)c1ccc(CNC2=CC(=O)c3ccccc3C2=O)cc1` [Compound 5, N-(2-Aminophenyl)-4-(((1,4-dioxo-1,4-dihydronaphthalen-2-yl)amino)methyl)benzamide]: in the series with SH-SY5Y cells [1], the “cytotoxicity (in words)” value is recorded as “comparable to that of vorinostat”.
As for `CC1=C(NCc2ccc(C(=O)Nc3ccccc3N)cc2)C(=O)c2ccccc2C1=O` [Compound 6, N-(2-Aminophenyl)-4-(((3-methyl-1,4-dioxo-1,4-dihydronaphthalen-2-yl)amino)methyl)benzamide], the “change of toxic activity in cells pretreated with sulforaphane” value with SH-SY5Y cells [2] (SFN pre-treatment) is given as “did not observe any change in the toxic activity”. The “acetylation of histone H2/H3 lysines” value in series [3] is listed as “massive hyperacetylation”. The “cell-cycle block in G0/G1, S or G2/M (cytostatic effect)” value in the series with SH-SY5Y cells [4] is “no cell-cycle block”. In addition, in series [5], the “protective effect against TBH-induced oxidative stress” value is “did not show any protective effect” and the “effect on endogenous ROS (oxidative stress) vs control” value is “significant induction of oxidative stress”. For the same compound, the “mitigation of cytotoxic effect by NAC pre-treatment” value in the series on SH-SY5Y cells [6] is “not mitigated”.
With `O=C(CS)NCCCCNC1=CC(=O)c2ccccc2C1=O` [Compound 7, N-(4-((1,4-Dioxo-1,4-dihydronaphthalen-2-yl)amino)butyl)-2-mercaptoacetamide], in the series on SH-SY5Y cells [1], the “cytotoxicity (in words)” value is listed as “lowest cytotoxicity”.
Take `CC1=C(NCCCCNC(=O)CS)C(=O)c2ccccc2C1=O` [Compound 8, 2-Mercapto-N-(4-((3-methyl-1,4-dioxo-1,4-dihydronaphthalen-2-yl)amino)butyl)acetamide]: on HDAC6, the “selectivity between HDAC2 and HDAC6 isoforms” value is “no selectivity”. In [7], the “DCX+ cells (immature neurons marker) vs DMSO control” value is recorded as “significantly increased”, the “GFAP expression (astrocytes marker) vs DMSO control” value is “without affecting”, the “Nestin+ cells (NPCs marker) vs DMSO control” value was “decreased” and the “Olig2 expression (OPCs marker) vs DMSO control” value is recorded as “without affecting”. Moreover, the “protective activity in H2O2-stressed cells after sulforaphane treatment” value in the series on SH-SY5Y cells [2] (SFN (NQO1 inducer)) was “no increase in the protective activity”. In series [5], the “protective effect against TBH-induced oxidative stress” value was “did not show any protective effect” and the “effect on endogenous ROS (oxidative stress) vs control” value was “only a tendency to increase ROS production”. Besides, in the series with SH-SY5Y cells [8], the “rescue of SH-SY5Y cell viability from H2O2” value is on record as “did not rescue”. Further, the “toxicity in HepG2 cells (in words)” value in the series with HepG2 cells was “no significant toxicity up to 10 μM”. Moreover, in series [9] (2.5 and 5 μM), the “neurospheres number per well vs DMSO control” value is “significantly increased” and the “neurospheres size vs DMSO control” value is “without affecting”. The toxicity to neurospheres result in [9] (higher concentrations 25, 50 μM) was “toxic”. In addition, in the series with SH-SY5Y cells [1], the “cytotoxicity (in words)” value was “nontoxic up to the concentration of 100 μM; also recorded: lowest cytotoxicity”.
